Tests used:
[1] = In vitro toxicity against burst forming unit erythroid (BFU-E); conditions: human, burst forming unit erythroid (BFU-E) progenitor cells
[2] = In vitro toxicity against colony forming unit granulocyte macrophage (CFU-GM); format: cell-based; conditions: human
[3] = system: MRC5; test: In vitro antiviral activity against Human cytomegalovirus (HCMV)strain AD169 in MRC-5 lung fibroblasts using a DNA-hybridization assay; format: functional, cell-based
Outline: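 HCMV strain AD169 grown in MRC-5 human lung fibroblasts; viral DNA read out by DNA hybridization. Each drug concentration tested in triplicate. IC50 derived by probit linear regression, and reported values span 7 to 12 independent experiments with standard errors.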

[4] = system: CCRF-CEM; test: The compound is evaluated for toxicity in CEM cells; format: cell-based; conditions: Homo sapiens
[5] = system: IM-9; test: The compound is evaluated for toxicity in IM-9 cells; format: cell-based; conditions: Homo sapiens
[6] = system: MOLT-4; test: The compound is evaluated for toxicity in MOLT-4 cells; format: cell-based; conditions: Homo sapiens

Row | SMILES | IC50 [1] | IC50 [2] | IC50 [3] | IC50 [4] | IC50 [5] | IC50 [6]
1 | Nc1nc(O)c2ncn(COC(CO)CCP(=O)(O)O)c2n1 (stereo not drawn) | 200 µM | 280 µM | 5.6 µM | – | – | –
2 | CCOP(=O)(O)CC[C@H](CO)OCn1cnc2c(O)nc(N)nc21 | – | – | 6.8 µM | – | – | –
3 | Nc1nc2c(ncn2CO[C@@H](CO)CCP(=O)(O)O)c(=O)[nH]1 | 126 µM | 96 µM | 1.7 µM | > 100 µM | > 100 µM | > 100 µM
4 | Nc1nc2c(ncn2COC(CO)CO)c(=O)[nH]1 [GANCICLOVIR] | 29 µM | 19 µM | 1.7 µM | – | – | –

— ChEMBL document CHEMBL1127652, “An enantiospecific synthesis of the human cytomegalovirus antiviral agent [(R)-3-((2-amino-1,6-dihydro-6-oxo-9H-purin-9-yl)methoxy)-4- hydroxybutyl]phosphonic acid” (J Med Chem, 1994)
